A short description of data set [1]: Cytotoxicity against human HUVEC cells assessed as cell viability at 9 to 150 uM after 24 hrs by MTT assay relative to control. It counts as cell-based. The note with it: read-out: Activity. The method, boiled down: (§1)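 Hep3B hepatoma, PC-3 prostate cancer and HUVEC (healthy control) cells were exposed to nitro compounds at 150, 75, 38, 19 and 9 µM for 24 h and 48 h. Viability was read by MTT assay, and IC50 values were derived from the growth inhibition curves.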

Data set [2] deals with PC-3. Briefly: Cytotoxicity against human PC3 cells assessed as cell viability at 9 to 150 uM after 48 hrs by MTT assay relative to control. It is filed as functional. The essentials:
as §1

Data set [3] deals with Hep 3B2. The experiment in a line: Cytotoxicity against human Hep3B cells assessed as cell viability after 48 hrs by MTT assay. It counts as functional, cell-based. The essentials: as §1
Data set [4] addresses T1, Putative nitroreductase (Staphylococcus saprophyticus subsp. saprophyticus (strain ATCC 15305 / DSM20229 / NCIMB 8711 / NCTC 7292 / S-41), UniProt Q4A0P1).
T1 sequence (Q4A0P1 whole entry): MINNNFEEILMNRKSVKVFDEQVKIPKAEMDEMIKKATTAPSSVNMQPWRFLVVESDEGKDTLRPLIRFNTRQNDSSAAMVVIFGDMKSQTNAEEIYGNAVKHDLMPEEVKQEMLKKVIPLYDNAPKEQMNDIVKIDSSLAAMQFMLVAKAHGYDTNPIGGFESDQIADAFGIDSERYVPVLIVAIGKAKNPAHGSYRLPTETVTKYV
The experiment in a line: Substrate activity at Staphylococcus saprophyticus nitroreductase expressed in Escherichia coli BL21 (DE3) assessed as retention time by HPLC analysis. It counts as ADME.

Data set [5] in a line: Cytotoxicity against human HUVEC cells assessed as cell viability at 9 to 150 uM after 48 hrs by MTT assay relative to control. Conditions: read-out: Activity. It is filed as cell-based. The essentials: as §1
For data set [6], the system named is PC-3. The experiment in a line: Cytotoxicity against human PC3 cells assessed as cell viability at 9 to 150 uM after 24 hrs by MTT assay relative to control. It counts as functional. The essentials: as §1
The test system of data set [7] is Hep 3B2. The experiment in a line: Cytotoxicity against human Hep3B cells assessed as cell viability after 24 hrs by MTT assay. It counts as functional, cell-based. The method, boiled down: as §1
Data set [8] has as its system PC-3. Briefly: Cytotoxicity against human PC3 cells assessed as cell viability after 24 hrs by MTT assay. It is filed as functional, cell-based. Conditions: pc-3. The method, boiled down:
as §1

The test system of data set [9] is HUVEC. Briefly: Cytotoxicity against human HUVEC cells assessed as cell viability after 24 hrs by MTT assay. It is filed as cell-based. The method, boiled down:
as §1

Data set [10] concerns PC-3. Briefly: Cytotoxicity against human PC3 cells assessed as reduction in cell viability after 48 hrs by SRB assay. It is filed as functional, cell-based. The essentials:
(§2)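 Compounds were reduced outside the cells by purified His-tag (Ni column) Ssap-NtrB. The reaction mix held 600 µM NADH and compound (150, 39, 9 µM, or 180, 18, 1.8 nM) and was applied to PC-3 cells. Controls were compound alone in 25 mM Tris/HCl pH 7.5, and enzyme alone at 31 µg/mL. After 48 h, SRB absorbance was read at 492 nm and converted to % viability.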

For data set [11], the system named is HUVEC. Briefly: Cytotoxicity against human HUVEC cells assessed as cell viability after 48 hrs by MTT assay. It is filed as cell-based. The essentials: as §1
For data set [12], the system named is PC-3. Briefly: Cytotoxicity against human PC3 cells assessed as cell viability after 48 hrs by MTT assay. It is filed as functional, cell-based. The essentials: as §1
The target of data set [13] is T2, Oxygen-insensitive NAD(P)H nitroreductase (Escherichia coli K-12, UniProt P38489).
T2 sequence (P38489 whole entry): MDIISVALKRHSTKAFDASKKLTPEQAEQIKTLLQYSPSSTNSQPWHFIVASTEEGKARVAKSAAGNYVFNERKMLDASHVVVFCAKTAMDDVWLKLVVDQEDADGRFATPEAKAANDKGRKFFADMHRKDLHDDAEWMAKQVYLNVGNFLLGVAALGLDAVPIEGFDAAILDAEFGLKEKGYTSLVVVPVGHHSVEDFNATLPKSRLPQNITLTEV
The experiment in a line: Substrate activity at Escherichia coli nitroreductase nfsB assessed as Kcat using NADH as cofactor in Tris-Cl buffer at pH 7.5 by spectrophotometric method. It counts as ADME.

In data set [14] the target is T2, Oxygen-insensitive NAD(P)H nitroreductase. Briefly: Substrate activity at Escherichia coli nitroreductase nfsB assessed as Km using NADH as cofactor in Tris-Cl buffer at pH 7.5 by spectrophotometric method based Michaelis-Menten plot analysis. It is filed as ADME.
Data set [15] has the same target. The experiment in a line: Substrate activity at Escherichia coli nitroreductase nfsB assessed as ratio of Kcat/Km using NADH as cofactor in Tris-Cl buffer at pH 7.5 by spectrophotometric method based Michaelis-Menten plot analysis. It is filed as ADME.
The subject of the next data set is nitroreductase nfsA. The experiment in a line: Substrate activity at Escherichia coli nitroreductase nfsA assessed as Km using NADPH as cofactor in Tris-Cl buffer at pH 7.5 by spectrophotometry based Michaelis-Menten plot analysis. It is filed as ADME. Conditions: Escherichia coli nitroreductase nfsA enzyme.
Data set [16] concerns the target T2, Oxygen-insensitive NAD(P)H nitroreductase. The experiment in a line: Substrate activity at Escherichia coli nitroreductase nfsB assessed as ratio of Kcat/Km using NADH as cofactor in Tris-Cl buffer at pH 7.5 by spectrophotometric method based Michaelis-Menten plot analysis relative to CB1954/NfsB. It counts as ADME.
The nature of data set [17]: Substrate activity at Escherichia coli nitroreductase nfsA assessed as Kcat using NADPH as cofactor in Tris-Cl buffer at pH 7.5 by spectrophotometric method. It is filed as ADME.
Data set [18] is described as follows: Substrate activity at Escherichia coli nitroreductase nfsA assessed as ratio of Kcat/Km using NADPH as cofactor in Tris-Cl buffer at pH 7.5 by spectrophotometric method based Michaelis-Menten plot analysis relative to CB1954/NfsB.
A short description of data set [19]: Substrate activity at Escherichia coli nitroreductase nfsA assessed as ratio of Kcat/Km using NADPH as cofactor in Tris-Cl buffer at pH 7.5 by spectrophotometry based Michaelis-Menten plot analysis. It counts as ADME.
Data set [20] deals with T1, Putative nitroreductase. Briefly: Substrate activity at Staphylococcus saprophyticus nitroreductase NtrB assessed as Kcat/Km using NADPH as cofactor in Tris-Cl buffer at pH 7.5 by HPLC analysis relative to CB1954/NfsB. It is filed as ADME.
The subject of data set [21] is PC-3. The experiment in a line: Cytotoxicity against human PC3 cells […] Staphylococcus saprophyticus nitroreductase NtrB assessed as reduction in cell viability in presence of NADH as cofactor after 48 hrs by SRB assay. It is filed as functional, cell-based. Conditions: PC-3, 48 h. The essentials:
as §2

For data set [22], the system named is Hep 3B2. Briefly: Cytotoxicity against human Hep3B cells assessed as cell viability at 9 to 150 uM after 24 hrs by MTT assay relative to control. It counts as functional. The essentials: as §1
For data set [23], the system named is Hep 3B2. The experiment in a line: Cytotoxicity against human Hep3B cells assessed as cell viability at 9 to 150 uM after 48 hrs by MTT assay relative to control. It is filed as functional. The essentials: as §1
Data set [24] addresses T1, Putative nitroreductase. The experiment in a line: Substrate activity at Staphylococcus saprophyticus nitroreductase NtrB assessed as enzyme specific activity using NADH as cofactor in Tris-Cl buffer at pH 7.5 by HPLC analysis. It is filed as ADME.

Calls of active or inactive are those of the source. The rule behind the calls is not given here.

Take `O=[N+]([O-])c1ccc(Nc2ccccc2)c([N+](=O)[O-])c1`: the viability at 24 h, up to 150 µM in [1] was > 80%. Also, the Activity in the data set with PC-3 [2] is >80%; in the data set on PC-3 [6] it was >80%; with HUVEC [9] (human, huvec), “Non-Toxic”; in the data set with HUVEC [11] (human, huvec) it was “Non-Toxic”. In addition, the IC50 in the data set with Hep 3B2 [3] is 150 µM; with Hep 3B2 [7] it was 84.9 µM; in the data set on PC-3 [8], “Not Active”; in the data set with PC-3 [12], “Not Active”. Further, the Retention_time at Putative nitroreductase [4] is 18.41 min. Besides, the viability at 48 h, up to 150 µM in data set [5] was > 80%. For the same compound, in the data set on PC-3 [10], the outcome was inactive.

Take `CS(=O)(=O)OCCN(CCBr)c1c(C(=O)NCCO)cc([N+](=O)[O-])cc1[N+](=O)[O-]`: the Kcat in data set [13] came to 60 s⁻¹; in data set [17], 12 s⁻¹. In addition, the Michaelis-Menten constant (Km) in [14] was found to be 4500 µM; with nitroreductase nfsA, 100 µM. Also, the Kcat/Km stood at 13000 M⁻¹ s⁻¹ in [15] and 120000 M⁻¹ s⁻¹ in [19]. Moreover, the “fold change (FC)” value is 2.32 in data set [16] and 21.43 in data set [18].

Regarding `O=[N+]([O-])c1ccc(Nc2ccc3ccccc3c2)c([N+](=O)[O-])c1`, the viability at 24 h, up to 150 µM in data set [1] was > 80%. Further, the Activity with PC-3 [2] is given as >80%; in the data set with PC-3 [6], 51 - 80%; with Hep 3B2 [22] it was 51 - 80%; with Hep 3B2 [23] it was 51 - 80%. Besides, on Putative nitroreductase [20], the “fold change (FC)” value came out at 1.48. For the same compound, the Retention_time at Putative nitroreductase [4] worked out at 20.13 min. In addition, the viability at 48 h, up to 150 µM in data set [5] was > 80%. The 50% inhibitory concentration (IC50) in the data set with PC-3 [21] is 5.07 µM. Besides, in the data set on PC-3 [10], the result was inactive.

Take `O=[N+]([O-])c1cc([N+](=O)[O-])c(Nc2ccc(O)cc2)cc1Nc1ccc(O)cc1`: the Activity at Putative nitroreductase [24] is on record as 1.61 U/mg; in the data set with PC-3 [6] it was >80%; in the data set with Hep 3B2 [22] it was 51 - 80%. Moreover, the IC50 in the data set on Hep 3B2 [3] was 14.5 µM; in the data set on HUVEC [9] (Homo sapiens, HUVEC) it was 66.7 µM; in the data set with HUVEC [11] (Homo sapiens, HUVEC) it was 150 µM; in the data set with PC-3 [12] it was “Not Active”. In addition, on Putative nitroreductase [4], the Retention_time worked out at 21.2 min.

These data come from ChEMBL document CHEMBL4376859, “Prodrugs for nitroreductase-based cancer therapy-3: Antitumor activity of the novel dinitroaniline prodrugs/Ssap-NtrB enzyme suicide gene system: Synthesis, in vitro and in silico evaluation in prostate cancer” (Eur J Med Chem, 2020).
